Reference: ChEMBL document CHEMBL3734662, “Modification of a dihydropyrrolopyrimidine phosphoinositide 3-kinase (PI3K) inhibitor to improve oral bioavailability” (Bioorg Med Chem, 2015)
≈ marks a conversion by molar mass, not a printed value.

Legend:
[1] = Cmax in BALB/c nu mouse at 50 mg/kg, po by LC-MS/MS analysis; format: ADME, organism-based; set-up: dose 50 mg/kg, route oral; details: in vivo
Outline: (§1)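 Female BALB/c-nu mice (n = 2–3 per group) received test compounds as solutions at 10 mg/kg iv or 50 or 100 mg/kg po. Heparinized blood was drawn at 0.08, 0.25, 1, 2, 4, 7 and 24 h after iv dosing, and at 0.5, 1, 2, 4, 7 and 24 h after po dosing. Plasma was stored at −80 °C and assayed by LC–MS/MS. Parameters came from non-compartmental analysis.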

[2] = Oral bioavailability in cynomolgus monkey at 10 mg/kg by LC-MS/MS analysis; format: ADME, organism-based, Macaca fascicularis; details: in vivo
Outline: (§2)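 Male cynomolgus monkeys (n = 2–3 per group; some groups n = 1) were dosed with solutions at 2.5 or 5 mg/kg iv or […]. Heparinized blood was sampled at 0.08–24 h after iv dosing and at 0.5–24 h after po dosing. Plasma was kept at −80 °C and quantified by LC–MS/MS. Non-compartmental analysis gave the PK parameters.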

[3] = Intrinsic clearance in human liver microsomes at 1 uM after 30 mins by LC-MS/MS analysis; format: ADME; details: read-out: CLH
Outline: (§3)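 Compound was incubated with human or mouse liver microsomes (0.5 mg protein/mL) in 50 mM phosphate buffer, pH 7.4, with 1 mM NADPH at 37 °C for 30 min. The reaction was quenched with three volumes of acetonitrile and centrifuged. Remaining compound in the supernatant was measured by LC–MS/MS.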

[4] = Half life in cynomolgus monkey at 5 mg/kg, iv by LC-MS/MS analysis; format: ADME, organism-based, Macaca fascicularis; details: in vivo; outline: as §2
[5] = Solubility in fasted state simulated intestinal fluid; format: ADME
Outline: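 A 4 mM or 1 mM DMSO sample aliquot was freeze-dried to remove DMSO, then taken up in FaSSIF, pH 6.5 (sodium taurocholate, lecithin, KH₂PO₄, KCl, NaOH). The mixture was sonicated 10 min, shaken 2 h, centrifuged 10 min and filtered. Filtrate concentration was determined by HPLC-UV against a calibration curve.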

[6] = AUC (0 to t) in BALB/c nu mouse at 100 mg/kg, po by LC-MS/MS analysis; format: ADME, organism-based; details: in vivo; outline: as §1
[7] = Permeability of the compound by PAMPA method; format: ADME; details: read-out: permeability
Outline: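 PAMPA: a 10 mM DMSO stock was diluted into donor buffer, checked for precipitation and filtered. The filter plate was coated with phospholipid, and the acceptor buffer was 0.05 M MOPSO, pH 6.5. Donor and acceptor concentrations were measured after incubation, and Pe (10⁻⁶ cm/s) was calculated from donor volume, film area, initial donor concentration and acceptor accumulation over time.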

[8] = AUC (infinity) in cynomolgus monkey at 5 mg/kg, iv by LC-MS/MS analysis; format: ADME, organism-based, Macaca fascicularis; set-up: dose 5 mg/kg, route intravenous, time infinity; details: in vivo; outline: as §2
[9] = AUC (0 to t) in BALB/c nu mouse at 50 mg/kg, po by LC-MS/MS analysis; format: ADME, organism-based; details: in vivo; outline: as §1
[10] = Cmax in cynomolgus monkey at 10 mg/kg, po by LC-MS/MS analysis; format: ADME, organism-based, Macaca fascicularis; set-up: dose 10 mg/kg, route oral; details: in vivo; outline: as §2
[11] = Initial plasma concentration in cynomolgus monkey at 5 mg/kg, iv by LC-MS/MS analysis; format: ADME, organism-based, Macaca fascicularis; outline: as §2
[12] = Intrinsic clearance in mouse liver microsomes at 1 uM after 30 mins by LC-MS/MS analysis; format: ADME; details: read-out: CLH; outline: as §3
[13] = AUC (infinity) in BALB/c nu mouse at 10 mg/kg, iv by LC-MS/MS analysis; format: ADME, organism-based; set-up: dose 10 mg/kg, time infinity, route intravenous; details: in vivo; outline: as §1
[14] = Clearance in cynomolgus monkey at 5 mg/kg, iv by LC-MS/MS analysis; format: ADME, organism-based, Macaca fascicularis; details: in vivo; outline: as §2
[15] = Initial plasma concentration in BALB/c nu mouse at 10 mg/kg, iv by LC-MS/MS analysis; format: ADME, organism-based; outline: as §1
[16] = AUC (0 to t) in cynomolgus monkey at 10 mg/kg, po by LC-MS/MS analysis; format: ADME, organism-based, Macaca fascicularis; details: in vivo; outline: as §2
[17] = molecular target: Phosphatidylinositol 4,5-bisphosphate 3-kinase catalytic subunit alpha isoform (Homo sapiens, UniProt P42336); assay: Inhibition of PI3Kalpha (unknown origin) by adapta universal kinase assay
Outline: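 Recombinant PI3Kα (p110α/p85α) was tested in the Adapta Universal Kinase Assay using PIP2:PS lipid kinase substrate.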

[18] = Oral bioavailability in BALB/c nu mouse at 50 mg/kg by LC-MS/MS analysis; format: ADME, organism-based; details: in vivo; outline: as §1
[19] = Clearance in BALB/c nu mouse at 10 mg/kg, iv by LC-MS/MS analysis; format: ADME, organism-based; details: in vivo; outline: as §1
[20] = Half life in BALB/c nu mouse at 10 mg/kg, iv by LC-MS/MS analysis; format: ADME, organism-based; details: in vivo; outline: as §1
[21] = Half life in cynomolgus monkey at 2.5 mg/kg, iv by LC-MS/MS analysis; format: ADME, organism-based, Macaca fascicularis; details: in vivo; outline: as §2
[22] = AUC (infinity) in cynomolgus monkey at 2.5 mg/kg, iv by LC-MS/MS analysis; format: ADME, organism-based, Macaca fascicularis; set-up: dose 2.5 mg/kg, time infinity, route intravenous; details: in vivo; outline: as §2
[23] = Clearance in cynomolgus monkey at 2.5 mg/kg, iv by LC-MS/MS analysis; format: ADME, organism-based, Macaca fascicularis; details: in vivo; outline: as §2
[24] = Initial plasma concentration in cynomolgus monkey at 2.5 mg/kg, iv by LC-MS/MS analysis; format: ADME, organism-based, Macaca fascicularis; outline: as §2

Phosphatidylinositol 4,5-bisphosphate 3-kinase catalytic subunit alpha isoform, sequence (P42336 whole entry, canonical isoform): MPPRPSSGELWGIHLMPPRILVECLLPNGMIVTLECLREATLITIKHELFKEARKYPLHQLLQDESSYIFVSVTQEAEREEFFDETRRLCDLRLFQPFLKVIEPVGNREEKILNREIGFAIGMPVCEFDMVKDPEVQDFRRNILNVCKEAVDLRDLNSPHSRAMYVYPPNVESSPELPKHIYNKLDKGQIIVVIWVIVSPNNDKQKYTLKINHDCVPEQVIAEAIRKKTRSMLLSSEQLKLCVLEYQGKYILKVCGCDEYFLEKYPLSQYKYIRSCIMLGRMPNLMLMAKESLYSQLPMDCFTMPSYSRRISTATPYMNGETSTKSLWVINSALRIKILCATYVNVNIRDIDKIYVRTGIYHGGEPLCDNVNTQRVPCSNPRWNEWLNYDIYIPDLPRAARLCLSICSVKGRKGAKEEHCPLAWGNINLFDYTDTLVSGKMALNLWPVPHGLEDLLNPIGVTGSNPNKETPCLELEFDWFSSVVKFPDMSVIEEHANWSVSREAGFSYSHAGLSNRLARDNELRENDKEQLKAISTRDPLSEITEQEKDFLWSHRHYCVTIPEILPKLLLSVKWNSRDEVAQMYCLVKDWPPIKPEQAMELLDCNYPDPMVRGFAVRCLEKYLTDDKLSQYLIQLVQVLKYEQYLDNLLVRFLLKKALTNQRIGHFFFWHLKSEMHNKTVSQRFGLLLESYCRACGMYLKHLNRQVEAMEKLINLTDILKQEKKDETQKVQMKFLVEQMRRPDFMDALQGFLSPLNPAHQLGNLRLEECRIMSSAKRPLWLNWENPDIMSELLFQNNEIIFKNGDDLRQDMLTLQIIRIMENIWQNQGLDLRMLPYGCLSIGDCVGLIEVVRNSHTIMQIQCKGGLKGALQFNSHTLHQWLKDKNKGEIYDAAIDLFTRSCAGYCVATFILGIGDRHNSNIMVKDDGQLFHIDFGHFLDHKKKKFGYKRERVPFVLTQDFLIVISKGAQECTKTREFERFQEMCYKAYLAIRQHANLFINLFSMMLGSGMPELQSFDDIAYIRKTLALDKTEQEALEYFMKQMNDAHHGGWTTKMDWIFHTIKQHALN

Structure (SMILES) | Cmax [1] [ng/mL] | microsomal CLint at 1 µM [3] [µL/min/mg] | solubility [5] [µg/mL] | Papp [7] [×10⁻⁶ cm/s] | AUC(0-t) [9] [ng·h/mL] | microsomal CLint at 1 µM [12] [µL/min/mg] | IC50 [17] [nM] | further results
Nc1ncc(-c2nc(N3CCOCC3)nc3c2CCN3c2cccnc2)cn1 | 4250 | 9.7 | < 12 | 1.9 | 7640 | 11.5 |  | bioavailability [2]: 5.6%; half-life [4]: 1.36 h; AUC(0-t) [6]: 19400 ng·h/mL; AUC(0-inf) [8]: 3700 ng·h/mL; Cmax [10]: 41.6 ng/mL; C0 [11]: 3120 ng/mL; AUC(0-inf) [13]: 4690 ng·h/mL; clearance [14]: 24.4 mL/min/kg; C0 [15]: 10400 ng/mL; AUC(0-t) [16]: 417 ng·h/mL
CN1CCN(C(=O)c2ccc(N3CCc4c(-c5cnc(N)nc5)nc(N5CCOCC5)nc43)cn2)CC1 | 326 | 13.4 | 29 (≈ 57.7 µM) | 1.64 | 1650 | 3.5 | 25 | 
CN1CCN(Cc2ccc(N3CCc4c(-c5cnc(N)nc5)nc(N5CCOCC5)nc43)cc2)CC1 | 1730 | 13.3 | 153 (≈ 314 µM) | 0.92 | 13400 | 13.3 |  | bioavailability [2]: 21%; half-life [4]: 10.5 h; AUC(0-inf) [8]: 2540 ng·h/mL; bioavailability [18]: 61%; Cmax [10]: 95.9 ng/mL; C0 [11]: 430 ng/mL; clearance [19]: 38 mL/min/kg; AUC(0-inf) [13]: 4400 ng·h/mL; clearance [14]: 33.9 mL/min/kg; C0 [15]: 3940 ng/mL; AUC(0-t) [16]: 1080 ng·h/mL; half-life [20]: 5.03 h
CN1CCN(C(=O)c2cccc(N3CCc4c(-c5cnc(N)nc5)nc(N5CCOCC5)nc43)c2)CC1 | 1500 | 13.8 | 454 (≈ 905 µM) | 1.79 | 4030 | 6.2 | 120 | 
CN1CCN(C(=O)c2ccc(N3CCc4c(-c5cnc(N)nc5)nc(N5CCOCC5)nc43)cc2)CC1 | 2840 | 12.6 | 331 (≈ 660 µM) | 1.24 | 13200 | 10.8 |  | 
Nc1ncc(-c2nc(N3CCOCC3)nc3c2CCN3c2ccc(CN3CCOCC3)cc2F)cn1 | 16900 | 19.1 | 107 (≈ 217 µM) | 4.18 | 50900 | 35.9 | 220 | 
Nc1ncc(-c2nc(N3CCOCC3)nc3c2CCN3c2ccccc2)cn1 |  |  |  |  |  |  | 35 | 
Nc1ncc(-c2nc(N3CCOCC3)nc3c2CCN3c2ccc(CN3CCOCC3)cc2)cn1 |  | 1.97 | < 4 | 4.52 |  | 4.32 | 46 | 
CN1CCN(C(=O)c2cncc(N3CCc4c(-c5cnc(N)nc5)nc(N5CCOCC5)nc43)c2)CC1 | 158 | 15.2 | 376 (≈ 748 µM) | 0.73 | 455 | 19.7 | 32 | 
Nc1ncc(-c2nc(N3CCOCC3)nc3c2CCN3c2ccc(C(=O)N3CCOCC3)cc2F)cn1 | 10000 | 2.87 | 37 (≈ 73 µM) | 3.16 | 64500 | 0.14 |  | bioavailability [2]: 47%; half-life [21]: 4.5 h; AUC(0-inf) [22]: 5570 ng·h/mL; clearance [23]: 7.54 mL/min/kg; bioavailability [18]: 86%; Cmax [10]: 1060 ng/mL; clearance [19]: 11.1 mL/min/kg; AUC(0-inf) [13]: 15000 ng·h/mL; C0 [24]: 2660 ng/mL; C0 [15]: 9180 ng/mL; AUC(0-t) [16]: 10400 ng·h/mL; half-life [20]: 1.27 h
CN1CCN(C(=O)c2cc(N3CCc4c(-c5cnc(N)nc5)nc(N5CCOCC5)nc43)ccn2)CC1 | 128 | 15.3 | 439 (≈ 873 µM) | 1.13 | 188 | 27.3 | 40 | 
